pIC50: −log10 of the molar value. Converted amounts (≈) assume the structure as drawn.
Assays:
Fatty acid synthase = Fatty acid synthase (Homo sapiens, UniProt P49327); test: Inhibitory concentration against purified human fatty acid synthase activity in ZR-75-1 breast cancer cells
In short: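 FAS purified from ZR-75-1 human breast cancer cells (2 µg per well). Overall reaction read at 37 °C as malonyl-CoA-dependent NADPH oxidation at 340 nm, every 10 s for 5 min. Average of duplicate runs; neg means IC50 > 50 µg/mL.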

Mus musculus = test: Maximum amount of weight loss in Balb/C mice after 7 days of 60 mg/kg intraperitoneal administration; assay type: functional
In short: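 Balb/C mice were given a single ip dose of 60 mg/kg in 100 µL DMSO (stock 10 mg/mL in DMSO), or vehicle alone. Mice were weighed daily until treated animals returned to pretreatment weight. The value is the maximum weight loss measured over 7 days.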

MCF7 [1] = test: Inhibitory concentration against fatty acid synthesis in MCF-7 breast cancer cells; assay type: functional, cell-based, Homo sapiens
MCF7 [2] = test: Inhibitory concentration against MCF-7 breast cancer cells in XTT assay (non radioactive assay); assay type: functional, cell-based, Homo sapiens
In short: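 MCF-7 human breast cancer cells, cytotoxicity measured by XTT cell proliferation assay (nonradioactive). The procedure was adapted from the kit instructions. IC50 is the average of duplicate runs.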

[3] = Homo sapiens, MCF7, read-out: IC50

Chain of Fatty acid synthase (P49327 whole entry): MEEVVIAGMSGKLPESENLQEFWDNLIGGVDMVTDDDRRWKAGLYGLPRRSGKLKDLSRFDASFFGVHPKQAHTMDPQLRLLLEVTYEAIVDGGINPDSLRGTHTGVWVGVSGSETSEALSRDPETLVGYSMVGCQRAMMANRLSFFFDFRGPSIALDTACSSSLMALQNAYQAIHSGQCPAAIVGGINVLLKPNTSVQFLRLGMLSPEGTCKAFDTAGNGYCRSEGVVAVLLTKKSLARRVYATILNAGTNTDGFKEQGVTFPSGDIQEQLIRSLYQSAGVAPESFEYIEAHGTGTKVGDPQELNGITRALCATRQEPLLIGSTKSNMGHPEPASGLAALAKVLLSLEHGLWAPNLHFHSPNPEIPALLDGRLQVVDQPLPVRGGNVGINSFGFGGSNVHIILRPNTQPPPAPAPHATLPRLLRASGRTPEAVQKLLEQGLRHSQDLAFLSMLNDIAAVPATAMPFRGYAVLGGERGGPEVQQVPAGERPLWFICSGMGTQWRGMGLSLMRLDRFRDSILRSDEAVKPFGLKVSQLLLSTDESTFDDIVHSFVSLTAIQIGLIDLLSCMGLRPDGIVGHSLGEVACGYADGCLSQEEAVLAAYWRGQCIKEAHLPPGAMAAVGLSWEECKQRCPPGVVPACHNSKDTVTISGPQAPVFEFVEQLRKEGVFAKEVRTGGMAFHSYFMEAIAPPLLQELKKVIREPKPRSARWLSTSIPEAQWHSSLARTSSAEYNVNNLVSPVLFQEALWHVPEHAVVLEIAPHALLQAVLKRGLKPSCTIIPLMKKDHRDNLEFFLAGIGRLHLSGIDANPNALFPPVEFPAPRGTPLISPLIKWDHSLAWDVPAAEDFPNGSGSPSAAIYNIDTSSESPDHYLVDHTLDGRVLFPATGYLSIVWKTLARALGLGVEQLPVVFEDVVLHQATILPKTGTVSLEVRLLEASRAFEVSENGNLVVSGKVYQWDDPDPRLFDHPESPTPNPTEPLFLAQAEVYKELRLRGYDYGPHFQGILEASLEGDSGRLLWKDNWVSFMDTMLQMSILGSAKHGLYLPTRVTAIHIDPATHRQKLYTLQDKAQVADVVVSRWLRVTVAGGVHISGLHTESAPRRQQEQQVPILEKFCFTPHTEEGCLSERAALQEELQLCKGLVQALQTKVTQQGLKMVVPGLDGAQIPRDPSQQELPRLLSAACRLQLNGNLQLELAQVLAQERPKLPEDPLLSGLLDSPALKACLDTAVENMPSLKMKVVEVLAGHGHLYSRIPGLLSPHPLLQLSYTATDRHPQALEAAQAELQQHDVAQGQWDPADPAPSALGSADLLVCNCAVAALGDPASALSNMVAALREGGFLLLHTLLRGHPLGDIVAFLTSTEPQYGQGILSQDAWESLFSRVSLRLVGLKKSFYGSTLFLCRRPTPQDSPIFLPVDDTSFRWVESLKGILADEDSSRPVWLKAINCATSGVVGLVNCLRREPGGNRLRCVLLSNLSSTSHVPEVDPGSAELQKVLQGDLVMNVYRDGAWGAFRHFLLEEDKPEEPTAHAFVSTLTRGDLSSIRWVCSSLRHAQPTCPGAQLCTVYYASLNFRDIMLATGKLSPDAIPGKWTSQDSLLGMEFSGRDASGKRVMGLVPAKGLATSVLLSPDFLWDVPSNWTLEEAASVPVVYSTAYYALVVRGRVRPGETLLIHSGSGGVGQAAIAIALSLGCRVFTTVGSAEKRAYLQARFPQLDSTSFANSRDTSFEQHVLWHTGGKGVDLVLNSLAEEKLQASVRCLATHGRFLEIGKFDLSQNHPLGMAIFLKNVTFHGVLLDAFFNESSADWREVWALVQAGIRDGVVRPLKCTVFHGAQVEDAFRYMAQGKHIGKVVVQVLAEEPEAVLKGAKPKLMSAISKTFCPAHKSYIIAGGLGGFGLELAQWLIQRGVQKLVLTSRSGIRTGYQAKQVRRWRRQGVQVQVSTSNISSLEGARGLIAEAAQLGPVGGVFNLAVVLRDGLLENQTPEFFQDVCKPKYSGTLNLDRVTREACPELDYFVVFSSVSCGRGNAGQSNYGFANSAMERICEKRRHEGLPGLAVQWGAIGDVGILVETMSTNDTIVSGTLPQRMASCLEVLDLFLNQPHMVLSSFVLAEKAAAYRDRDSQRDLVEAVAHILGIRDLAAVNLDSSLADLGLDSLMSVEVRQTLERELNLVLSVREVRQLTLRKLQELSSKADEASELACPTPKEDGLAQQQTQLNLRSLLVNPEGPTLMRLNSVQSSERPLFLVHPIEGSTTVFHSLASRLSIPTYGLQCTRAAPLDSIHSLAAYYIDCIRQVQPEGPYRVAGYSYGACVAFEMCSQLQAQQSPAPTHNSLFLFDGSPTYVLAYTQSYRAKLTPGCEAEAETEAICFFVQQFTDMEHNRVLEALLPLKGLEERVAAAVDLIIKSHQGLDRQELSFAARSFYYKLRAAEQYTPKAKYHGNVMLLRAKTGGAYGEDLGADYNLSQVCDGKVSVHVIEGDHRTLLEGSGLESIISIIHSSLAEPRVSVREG

Row | Structure (SMILES) | pIC50 (Fatty acid synthase) | Weight loss (Mus musculus) | IC50 (MCF7 [1]; [3]) | IC50 (MCF7 [2]; [3]) | Weight loss (Mus musculus; 60 mg/kg) | IC50 (MCF7 [1]; mcf7) | IC50 (MCF7 [2]; mcf7)
1 | C=CCNC(=O)COC1=CC(=O)S[C@]1(C)CCCCCCCC | < 3.83 | 2.4% | > 50 mg/L | 12.1 mg/L (≈ 35.6 µM) | – | – | –
2 | CCCCCCCC[C@@]1(C)SC(=O)C=C1OCC(=O)OCC | < 3.82 | 2.7% | 10.8 mg/L (≈ 32.9 µM) | 35.3 mg/L (≈ 107 µM) | – | – | –
3 | C[C@]1(Cc2ccccc2)SC(O)=CC1=O | < 3.64 | 1.6% | > 50 mg/L | > 80 mg/L | – | – | –
4 | C=CCOC(=O)OC1=CC(=O)S[C@]1(C)CCCCCCCC | 4.68 | 3.4% | 14.2 mg/L (≈ 43.5 µM) | 37.3 mg/L (≈ 114 µM) | – | – | –
5 | CCCCCCCC[C@@]1(C)SC(O)=C(C)C1=O | 3.72 | 0% | 16.5 mg/L (≈ 64.3 µM) | 48 mg/L (≈ 187 µM) | – | – | –
6 | CCCCCCCC[C@@]1(C)SC(O)=C(C(C)=O)C1=O | < 3.75 | 8.2% | 12 mg/L (≈ 42.2 µM) | 12.5 mg/L (≈ 43.9 µM) | – | – | –
7 | CCCCCCCC[C@@]1(C)SC(O)=CC1=O | 4.78 | 2% | 12.6 mg/L (≈ 52 µM) | 17.6 mg/L (≈ 72.6 µM) | – | – | –
8 | CCCCCC[C@@]1(C)SC(=O)C=C1OC | < 3.66 | – | 14 mg/L (≈ 61.3 µM) | 9.4 mg/L (≈ 41.2 µM) | – | – | –
9 | CCCCCCCC[C@@]1(C)SC(=O)C=C1OC | < 3.71 | – | > 50 mg/L | 16.4 mg/L (≈ 64 µM) | – | – | –
10 | CCCCCC[C@@]1(C)SC(=O)C=C1OCCCCCl | < 3.79 | – | 8.6 mg/L (≈ 28.2 µM) | 20.8 mg/L (≈ 68.2 µM) | – | – | –
11 | C/C=C/C(C)=C/[C@@]1(C)SC(O)=CC1=O | < 3.62 | 4.1% | 17.3 mg/L (≈ 82.3 µM) | > 80 mg/L | – | – | –
12 | C=CCC1(CC=C)C(=O)S[C@](C)(CCCCCCCC)C1=O | < 3.81 | – | > 50 mg/L | 40.5 mg/L (≈ 126 µM) | – | – | –
13 | C=CCOC1=CC(=O)S[C@]1(C)CCCCCCCC | < 3.75 | – | > 50 mg/L | 14.5 mg/L (≈ 51.3 µM) | – | – | –
14 | CCCCCC[C@@]1(C)SC(=O)C=C1OCC(=O)OCC | < 3.78 | – | 14.2 mg/L (≈ 47.3 µM) | 39.6 mg/L (≈ 132 µM) | – | – | –
15 | C=CCC1(C)C(=O)S[C@](C)(CCCCCCCC)C1=O (some centres undefined) | < 3.77 | – | > 50 mg/L | 40.5 mg/L (≈ 137 µM) | – | – | –
16 | CCCC/C=C/C=C/[C@@]1(C)SC(O)=CC1=O | 4.44 | 11% | 22.6 mg/L (≈ 94.8 µM) | 60 mg/L (≈ 252 µM) | – | – | –
17 | CCCCCCCC[C@@]1(C)SC(=O)C=C1OC(=O)OCC | 4.83 | 7.1% | 14.5 mg/L (≈ 46.1 µM) | 15.1 mg/L (≈ 48 µM) | – | – | –
18 | C=C/C(C)=C/[C@@]1(C)SC(=O)C=C1O | 4.37 | 7.8% | – | > 80 mg/L | – | – | –
19 | CCCCCC[C@@]1(C)SC(=O)C=C1OCC(=O)NCC(=O)OC | < 3.84 | – | 9.8 mg/L (≈ 28.5 µM) | 40.5 mg/L (≈ 118 µM) | – | – | –
20 | COC1=CC(=O)S[C@]1(C)Cc1ccccc1 | < 3.67 | – | > 50 mg/L | – | – | – | –

Row | Structure (SMILES) | pIC50 (Fatty acid synthase) | Weight loss (Mus musculus) | IC50 (MCF7 [1]; [3]) | IC50 (MCF7 [2]; [3]) | Weight loss (Mus musculus; 60 mg/kg) | IC50 (MCF7 [1]; mcf7) | IC50 (MCF7 [2]; mcf7)
21 | CCCCCCCC[C@@]1(C)SC(=O)C=C1OCCCCCl | < 3.82 | – | > 50 mg/L | 35.3 mg/L (≈ 106 µM) | – | – | –
22 | CCCCCCCC[C@@]1(C)SC(O)=C(C(=O)OC)C1=O | < 3.78 | – | 18.7 mg/L (≈ 62.2 µM) | 47.2 mg/L (≈ 157 µM) | – | – | –
23 | CCCCCC[C@@]1(C)SC(O)=CC1=O | < 3.63 | – | 16.5 mg/L (≈ 77 µM) | > 80 mg/L | – | – | –
24 | C=CCOC1=C(C)C(=O)S[C@]1(C)CCCCCCCC | < 3.77 | – | > 50 mg/L | 34.7 mg/L (≈ 117 µM) | – | – | –
25 | CCCCCCCC[C@@]1(C)SC(=O)C=C1OC(=O)OC | 5.16 | 6.1% | 10.7 mg/L (≈ 35.6 µM) | 21.6 mg/L (≈ 71.9 µM) | – | – | –
26 | CC/C=C/C=C/[C@@]1(C)SC(O)=CC1=O | < 3.62 | 3.2% | 16.9 mg/L (≈ 80.4 µM) | > 80 mg/L | – | – | –
27 | CCCCCCCC[C@@]1(C)SC(O)=C(C(=O)C(F)(F)F)C1=O | 3.92 | – | 14.7 mg/L (≈ 43.4 µM) | 18.4 mg/L (≈ 54.4 µM) | – | – | –
28 | CCCCCC[C@@]1(C)SC(=O)C=C1OCC(=O)NCC(=O)O | < 3.82 | 3.5% | 6.6 mg/L (≈ 20 µM) | – | – | – | –
29 | CCCCCC[C@@]1(C)SC(=O)C=C1OCC(=O)NCCCBr | < 3.89 | – | 6.7 mg/L (≈ 17.1 µM) | 21 mg/L (≈ 53.5 µM) | – | – | –
30 | CCCCCCCC[C@@]1(C)SC(=O)C=C1OC(=O)CC | < 3.78 | – | 22.6 mg/L (≈ 75.7 µM) | 26.8 mg/L (≈ 89.8 µM) | – | – | –
31 | CCCCCCCC[C@@]1(C)SC(=O)C=C1OCC(=O)O | < 3.78 | – | 13.8 mg/L (≈ 45.9 µM) | – | – | – | –
32 | C=CCOC1=CC(=O)S[C@]1(C)CCCCCC | < 3.71 | – | > 50 mg/L | 9 mg/L (≈ 35.4 µM) | – | – | –
33 | C=CCC1=C(O)S[C@](C)(CCCCCCCC)C1=O | 5.00 | – | 34.8 mg/L (≈ 123 µM) | 44.4 mg/L (≈ 157 µM) | – | – | –
34 | C#CCOC1=CC(=O)S[C@]1(C)CCCCCC | < 3.70 | – | 21.9 mg/L (≈ 86.8 µM) | 8.9 mg/L (≈ 35.3 µM) | – | – | –
35 | CCCCCCCC[C@@]1(C)SC(=O)C(C)=C1OC | < 3.73 | – | > 50 mg/L | 17.3 mg/L (≈ 64 µM) | – | – | –
36 | CCCCCCCC[C@@]1(C)SC(O)=C(C(C)O)C1=O (stereo in doubt; 29) | 4.70 | – | 17.6 mg/L (≈ 61.4 µM) | 23.9 mg/L (≈ 83.4 µM) | 3.5% | – | –
37 | CCCCCCCC[C@@]1(C)SC(O)=C(C(C)O)C1=O (stereo in doubt; 30) | 4.94 | – | – | – | 0.2% | 21.7 mg/L (≈ 75.8 µM) | 21 mg/L (≈ 73.3 µM)
38 | C=C/C(C)=C/[C@@]1(C)SC(=O)C(C)=C1O (stereo in doubt; form 1) [THIOLACTOMYCIN] | 4.00 | – | 38.4 mg/L (≈ 183 µM) | > 80 mg/L | – | – | –
39 | C=C/C(C)=C/[C@@]1(C)SC(=O)C(C)=C1O (stereo in doubt; form 2) [THIOLACTOMYCIN] | 3.85 | 2.6% | – | – | – | 41.8 mg/L (≈ 199 µM) | –

Reference: ChEMBL document CHEMBL1142684, “Application of a flexible synthesis of (5R)-thiolactomycin to develop new inhibitors of type I fatty acid synthase” (J Med Chem, 2005)
